The source made the active and inactive calls. No cut-off for these calls is given here.
Tests used:
Format in all cases: functional
[1] = Antioxidant activity assessed as copper ion radical scavenging activity at 2 uM
Summary of the method: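 Cu(II)-reducing test: compound in distilled water mixed 40:160 with 0.5 mM CuCl2 plus 0.75 mM neocuproine in 10 mM phosphate buffer, pH 7.4. Absorbance read at 454 nm for 1 h. Reduced Cu(I) concentration measured at 2 μM compound.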

[2] = Metal chelating activity of the compound at 1 to 2 uM
Summary of the method: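 Chelation: compound mixed 1:1 with CuSO4, then calcein added. Fluorescence read at excitation 485 nm and emission 535 nm, compared with calcein-only control. Tested at 1 and 2 μM; mean ± S.D.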

[3] = Antioxidant activity assessed as peroxyl radical scavenging activity at 1 to 2 uM by ORAC assay
Summary of the method: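 ORAC peroxyl-radical assay at 1.0 and 2.0 μM. Fluorescein is the radical target and 20 mM AAPH the generator. Fluorescence recorded every 2 min after AAPH, relative to the initial reading. Net area under the decay curve versus blank, expressed as μM Trolox equivalents against freshly prepared Trolox standard.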

Structure (SMILES)	Activity [1]	Activity [2]	Activity [3]
O=c1cc(-c2ccc(O)cc2)oc2c([C@@H]3O[C@H](CO)[C@@H](O)[C@H](O)[C@H]3O[C@H]3OC[C@@](O)(CO)[C@@H]3O)c(O)cc(O)c12	inactive	inactive	–
O=c1cc(-c2ccc(O[C@@H]3O[C@H](CO)[C@@H](O)[C@H](O)[C@H]3O)cc2)oc2cc(O)c([C@@H]3O[C@H](CO)[C@@H](O)[C@H](O)[C@H]3O)c(O)c12	inactive	inactive	–
CC1=CC(=O)CC(C)(C)[C@H]1/C=C/[C@@H](C)O[C@@H]1O[C@H](CO[C@@H]2O[C@@H](CO)[C@H](O)[C@H]2O)[C@@H](O)[C@H](O)[C@H]1O	inactive	inactive	inactive
CCCCCCCCCCCCCCCCCC(=O)OC[C@H]1O[C@@H](O[C@H]2CC[C@@]3(C)C(=CC[C@H]4[C@@H]5CC[C@H]([C@H](C)CC[C@@H](CC)C(C)C)[C@@]5(C)CC[C@@H]43)C2)[C@H](O)[C@@H](O)[C@@H]1O	inactive	inactive	inactive
O=c1cc(-c2ccc(O)cc2)oc2cc(O)c([C@@H]3O[C@H](CO)[C@@H](O)[C@H](O)[C@H]3O)c(O)c12	inactive	inactive	–
Oc1cc(O)c2c(c1)O[C@H](c1ccc(O)c(O)c1)[C@H](O)C2	Active	inactive	Active
CC[C@H](CC[C@@H](C)[C@H]1CC[C@H]2[C@@H]3CC=C4C[C@@H](O)CC[C@]4(C)[C@H]3CC[C@]12C)C(C)C	inactive	inactive	inactive
COc1cc(/C=C/CO)cc(OC)c1O[C@@H]1O[C@H](CO)[C@@H](O)[C@H](O)[C@H]1O	inactive	inactive	inactive
C[C@H](O)/C=C/[C@@]1(O)C(C)(C)C[C@H](O)C[C@@]1(C)O	inactive	inactive	inactive
O=c1cc(-c2ccc(O)c(O)c2)oc2cc(O)c([C@@H]3O[C@H](CO)[C@@H](O)[C@H](O)[C@H]3O)c(O)c12	Active	inactive	Active
C[C@H](/C=C/[C@]1(O)C(C)(C)C[C@@H](O)C[C@]1(C)O)O[C@H]1O[C@@H](CO)[C@H](O)[C@@H](O)[C@@H]1O	inactive	inactive	inactive
C[C@@H]1C[C@H](O)CC(C)(C)[C@@]1(O)CC[C@H](C)O[C@H]1O[C@@H](CO)[C@H](O)[C@@H](O)[C@@H]1O	inactive	inactive	inactive
Oc1cc(O)c2c(c1)O[C@H](c1ccc(O)c(O)c1)[C@@H](O)C2	Active	inactive	Active
CC[C@H](CC[C@@H](C)[C@H]1CC[C@H]2[C@@H]3CC=C4C[C@@H](O[C@@H]5O[C@H](CO)[C@@H](O)[C@H](O)[C@H]5O)CC[C@]4(C)[C@H]3CC[C@]12C)C(C)C	inactive	inactive	inactive

Source: ChEMBL document CHEMBL1641480, “Antioxidant activity of a new C-glycosylflavone from the leaves of Ficus microcarpa” (Bioorg Med Chem Lett, 2011)
